The source made the active and inactive calls. The rule behind the calls is not given here.
What was measured:
[1] = target: T1, NACHT, LRR and PYD domains-containing protein 3 (Homo sapiens, UniProt Q96P20); test: Inhibition of NLRP3 inflammasome (unknown origin) activation in LPS-primed bone marrow derived macrophage cells at 10 uM in presence of mono sodium urate relative to control
[2] = target: Cystic fibrosis transmembrane conductance regulator (Homo sapiens) (UniProt P13569); test: Inhibition of CFTR in human HT-29 cells assessed as effect on intracellular chloride efflux at 20 uM relative to control; type: cell-based
[3] = target: T1, NACHT, LRR and PYD domains-containing protein 3; test: Inhibition of NLRP3 inflammasome (unknown origin) activation in LPS-primed bone marrow derived macrophage cells assessed as effect on IL-1beta production in presence of nigericin by ELISA
Summary of the method: (§1)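 BMDMs pretreated with varied doses of compound, then LPS-primed and stimulated with nigericin; IL-1β in supernatant by ELISA, normalized to DMSO-treated control; IC50 given as mean ± SD.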

Homo sapiens = organism: Homo sapiens; test: Selectivity index, ratio of inhibition of NLRP3 inflammasome (unknown origin) activation in bone marrow derived macrophage cells at 10 uM to inhibition of CFTR in human HT-29 cells at 20 uM; type: cell-based
Summary of the method: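 Selectivity index: % NLRP3 inhibition in BMDMs at 10 μM divided by % CFTR inhibition in HT29 cells at 20 μM.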

[4] = Half life in human liver microsomes in presence of NADPH; type: ADME, Microsome
Summary of the method: (§2)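 Stability in human and mouse liver microsomes incubated with an NADPH regenerating system; half-life (min) and hepatic clearance (mL/min/kg) determined.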

[5] = Clearance in human liver microsomes in presence of NADPH; type: ADME, Microsome; summary of the method: as §2
[6] = Half life in mouse liver microsomes in presence of NADPH; type: ADME, Microsome; summary of the method: as §2
[7] = Clearance in mouse liver microsomes in presence of NADPH; type: ADME, Microsome; summary of the method: as §2
[8] = target: T1, NACHT, LRR and PYD domains-containing protein 3; test: Inhibition of NLRP3 inflammasome (unknown origin) assessed as suppression of mono sodium urate-induced caspase 1 activation by immunoblot analysis
Summary of the method: (§3)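 LPS-primed BMDMs treated with graded doses of test compound, then stimulated with MSU; IL-1β and cleaved caspase-1 (p20) in culture supernatants detected by immunoblot.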

[9] = target: T1, NACHT, LRR and PYD domains-containing protein 3; test: Inhibition of NLRP3 inflammasome (unknown origin) assessed as suppression of mono sodium urate-induced IL-1beta level by immunoblot analysis; summary of the method: as §3
[10] = target: T1, NACHT, LRR and PYD domains-containing protein 3; test: Inhibition of NLRP3 inflammasome (unknown origin) activation in LPS-primed bone marrow derived macrophages assessed as inhibition of IL-1beta secretion at 5 uM in presence of nigericin by ELISA; details: TDE = time-dependent effect
Summary of the method: (§4)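 LPS-primed BMDMs treated with compound (5 μM) and stimulated with nigericin (10 µM), ATP (2.5 mM) or MSU (150 µg/mL), over a time course or at increasing agonist doses; secreted IL-1β by ELISA.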

[11] = target: T1, NACHT, LRR and PYD domains-containing protein 3; test: Inhibition of NLRP3 inflammasome (unknown origin) activation in LPS-primed bone marrow derived macrophages assessed as inhibition of IL-1beta secretion at 5 uM in presence of ATP by ELISA; details: TDE = time-dependent effect; summary of the method: as §4
[12] = target: T1, NACHT, LRR and PYD domains-containing protein 3; test: Inhibition of NLRP3 inflammasome (unknown origin) activation in LPS-primed bone marrow derived macrophages assessed as inhibition of IL-1beta secretion at 5 uM in presence of mono sodium urate by ELISA; details: TDE = time-dependent effect; summary of the method: as §4
[13] = target: T1, NACHT, LRR and PYD domains-containing protein 3; test: Inhibition of NLRP3 inflammasome (unknown origin) activation in LPS-primed bone marrow derived macrophages assessed as inhibition of IL-1beta secretion in presence of nigericin by ELISA; summary of the method: as §1
[14] = target: T1, NACHT, LRR and PYD domains-containing protein 3; test: Inhibition of NLRP3 inflammasome (unknown origin) activation in LPS-primed bone marrow derived macrophages assessed as inhibition of IL-1beta secretion in presence of ATP by ELISA; summary of the method: as §4
[15] = target: T1, NACHT, LRR and PYD domains-containing protein 3; test: Inhibition of NLRP3 inflammasome (unknown origin) activation in LPS-primed bone marrow derived macrophages assessed as inhibition of IL-1beta secretion in presence of mono sodium urate by ELSIA; summary of the method: as §4
[16] = target: T1, NACHT, LRR and PYD domains-containing protein 3; test: Inhibition of NLRP3 inflammasome (unknown origin) activation in bone marrow derived macrophage cells assessed as effect on nigericin-induced TNF-alpha secretion at 5 uM by ELISA
Summary of the method: (§5)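 LPS-primed BMDMs given compound (5 μM), then nigericin (10 µM), ATP (2.5 mM) or MSU (150 µg/mL); TNF-α in supernatant measured by ELISA.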

[17] = target: T1, NACHT, LRR and PYD domains-containing protein 3; test: Inhibition of NLRP3 inflammasome (unknown origin) activation in bone marrow derived macrophage cells assessed as effect on ATP-induced TNF-alpha secretion at 5 uM by ELISA; summary of the method: as §5
[18] = target: T1, NACHT, LRR and PYD domains-containing protein 3; test: Inhibition of NLRP3 inflammasome (unknown origin) activation in bone marrow derived macrophage cells assessed as effect on mono sodium urate-induced TNF-alpha secretion at 5 uM by ELISA; summary of the method: as §5
[19] = target: NLR family CARD domain-containing protein 4 (Homo sapiens) (UniProt Q9NPP4); test: Inhibition of NLRC4 inflammasome (unknown origin) activation in bone marrow derived macrophages assessed as inhibition of Salmonella-induced IL-1beta secretion at 5 uM by ELISA
Summary of the method: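 LPS-primed BMDMs treated with compound (5 μM), then infected with Salmonella typhimurium for different times; supernatant IL-1β by ELISA.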

[20] = target: T2, Interferon-inducible protein AIM2 (Homo sapiens) (UniProt O14862); test: Inhibition of AIM2 inflammasome (unknown origin) activation in bone marrow derived macrophages assessed as inhibition of poly(dA:dT)-induced IL-1beta secretion at 5 uM by ELISA
T2 sequence (whole entry): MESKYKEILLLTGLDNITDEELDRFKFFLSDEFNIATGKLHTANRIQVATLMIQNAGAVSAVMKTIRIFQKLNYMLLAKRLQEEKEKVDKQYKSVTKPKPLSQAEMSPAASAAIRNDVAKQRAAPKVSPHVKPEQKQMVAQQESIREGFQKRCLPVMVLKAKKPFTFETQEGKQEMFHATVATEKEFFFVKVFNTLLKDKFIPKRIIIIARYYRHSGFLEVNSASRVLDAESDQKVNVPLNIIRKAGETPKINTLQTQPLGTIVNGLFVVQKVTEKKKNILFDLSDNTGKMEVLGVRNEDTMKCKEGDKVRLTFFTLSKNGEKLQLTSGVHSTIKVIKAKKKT
Summary of the method: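 LPS-primed BMDMs treated with compound (5 μM), then transfected with poly(dA:dT) (0.5 µg/ml) using Lipofectamine for various times; supernatant IL-1β by ELISA.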

[21] = AUC in po or iv qd dosed Sprague-Dawley rat; type: ADME, organism-based; details: in vivo
Summary of the method: (§6)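 Sprague-Dawley rats given a single intravenous or oral dose; pharmacokinetic parameters (half-life, AUC, bioavailability) derived from the plasma profile.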

[22] = Oral bioavailability in Sprague-Dawley rat administered as single dose; type: ADME, organism-based; details: in vivo; summary of the method: as §6
Mus musculus [23] = test: In vivo inhibition of NLRP3 inflammasome activation in mouse model of cryopyrin-associated auto-inflammatory syndrome; type: functional, organism-based
Mus musculus [24] = organism: Mus musculus; test: Reversal of NLRP3 mediated metabolic disorder in mouse model of diabetes; type: functional, organism-based

T1 sequence (Q96P20 whole entry, the tested form may be a part): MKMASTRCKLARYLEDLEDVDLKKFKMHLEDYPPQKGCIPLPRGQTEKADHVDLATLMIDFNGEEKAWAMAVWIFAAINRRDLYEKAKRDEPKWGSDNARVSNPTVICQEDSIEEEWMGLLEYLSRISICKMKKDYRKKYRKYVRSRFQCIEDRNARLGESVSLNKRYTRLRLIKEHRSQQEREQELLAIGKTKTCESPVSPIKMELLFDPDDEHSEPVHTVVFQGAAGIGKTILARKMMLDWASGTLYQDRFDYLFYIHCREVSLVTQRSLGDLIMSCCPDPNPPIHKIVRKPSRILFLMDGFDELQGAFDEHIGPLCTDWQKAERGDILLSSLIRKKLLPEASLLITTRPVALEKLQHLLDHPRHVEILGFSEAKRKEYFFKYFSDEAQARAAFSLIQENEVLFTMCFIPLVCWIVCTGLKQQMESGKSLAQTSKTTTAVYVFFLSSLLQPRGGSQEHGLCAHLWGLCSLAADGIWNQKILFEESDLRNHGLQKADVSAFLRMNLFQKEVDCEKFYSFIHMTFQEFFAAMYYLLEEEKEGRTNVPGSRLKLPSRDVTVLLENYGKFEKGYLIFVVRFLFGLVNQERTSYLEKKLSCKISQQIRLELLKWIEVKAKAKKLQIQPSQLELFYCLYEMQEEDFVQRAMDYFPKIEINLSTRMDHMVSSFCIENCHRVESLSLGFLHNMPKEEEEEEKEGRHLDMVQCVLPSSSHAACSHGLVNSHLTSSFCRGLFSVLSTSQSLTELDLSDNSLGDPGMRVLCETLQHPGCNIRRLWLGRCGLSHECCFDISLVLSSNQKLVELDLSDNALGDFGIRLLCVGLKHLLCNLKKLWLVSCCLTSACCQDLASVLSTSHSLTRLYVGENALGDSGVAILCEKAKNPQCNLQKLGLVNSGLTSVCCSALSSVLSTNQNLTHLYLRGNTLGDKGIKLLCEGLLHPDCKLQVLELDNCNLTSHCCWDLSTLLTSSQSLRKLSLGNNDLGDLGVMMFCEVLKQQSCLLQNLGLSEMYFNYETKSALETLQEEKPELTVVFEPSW
Sequence of Cystic fibrosis transmembrane conductance regulator (Homo sapiens) (P13569 whole entry, looked up, the tested form may be a part): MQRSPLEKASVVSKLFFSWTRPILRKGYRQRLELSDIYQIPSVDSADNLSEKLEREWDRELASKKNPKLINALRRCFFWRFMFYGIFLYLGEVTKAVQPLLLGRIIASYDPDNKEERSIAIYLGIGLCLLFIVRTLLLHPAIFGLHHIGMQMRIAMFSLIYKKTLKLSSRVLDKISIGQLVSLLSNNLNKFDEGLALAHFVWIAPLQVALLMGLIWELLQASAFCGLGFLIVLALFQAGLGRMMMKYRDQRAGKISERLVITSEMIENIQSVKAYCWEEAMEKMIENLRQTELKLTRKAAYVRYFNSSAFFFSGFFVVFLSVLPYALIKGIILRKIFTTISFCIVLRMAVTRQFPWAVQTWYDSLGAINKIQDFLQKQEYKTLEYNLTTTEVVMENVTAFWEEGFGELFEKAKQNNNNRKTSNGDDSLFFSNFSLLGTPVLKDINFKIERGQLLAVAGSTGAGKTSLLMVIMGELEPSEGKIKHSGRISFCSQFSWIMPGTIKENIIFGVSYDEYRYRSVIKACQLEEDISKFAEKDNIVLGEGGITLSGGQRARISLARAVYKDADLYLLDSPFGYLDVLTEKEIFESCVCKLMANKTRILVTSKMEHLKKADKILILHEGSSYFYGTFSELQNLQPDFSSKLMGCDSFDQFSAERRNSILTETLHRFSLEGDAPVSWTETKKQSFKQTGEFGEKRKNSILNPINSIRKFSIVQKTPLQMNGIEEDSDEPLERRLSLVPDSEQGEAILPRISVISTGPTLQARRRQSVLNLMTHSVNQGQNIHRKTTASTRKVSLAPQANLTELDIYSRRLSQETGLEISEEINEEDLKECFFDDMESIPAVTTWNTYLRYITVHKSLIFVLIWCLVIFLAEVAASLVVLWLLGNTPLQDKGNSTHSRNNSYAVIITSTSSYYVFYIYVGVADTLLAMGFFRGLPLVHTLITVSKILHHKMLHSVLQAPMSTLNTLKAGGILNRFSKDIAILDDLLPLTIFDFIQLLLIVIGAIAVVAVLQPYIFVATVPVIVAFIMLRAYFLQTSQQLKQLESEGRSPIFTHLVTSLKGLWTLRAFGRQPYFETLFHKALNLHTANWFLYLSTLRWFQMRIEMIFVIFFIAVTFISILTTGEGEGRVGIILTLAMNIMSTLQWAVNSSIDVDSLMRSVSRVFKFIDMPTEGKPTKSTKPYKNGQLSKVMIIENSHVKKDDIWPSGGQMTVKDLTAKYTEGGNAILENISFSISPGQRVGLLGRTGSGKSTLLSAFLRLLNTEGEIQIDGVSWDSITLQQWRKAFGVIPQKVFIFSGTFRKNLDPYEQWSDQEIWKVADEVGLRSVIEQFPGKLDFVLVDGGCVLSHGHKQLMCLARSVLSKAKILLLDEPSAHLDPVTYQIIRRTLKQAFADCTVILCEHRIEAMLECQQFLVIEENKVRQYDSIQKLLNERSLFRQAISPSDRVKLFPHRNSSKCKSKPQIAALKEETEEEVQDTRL
Sequence of NLR family CARD domain-containing protein 4 (Homo sapiens) (Q9NPP4 whole entry, the tested form may be a part): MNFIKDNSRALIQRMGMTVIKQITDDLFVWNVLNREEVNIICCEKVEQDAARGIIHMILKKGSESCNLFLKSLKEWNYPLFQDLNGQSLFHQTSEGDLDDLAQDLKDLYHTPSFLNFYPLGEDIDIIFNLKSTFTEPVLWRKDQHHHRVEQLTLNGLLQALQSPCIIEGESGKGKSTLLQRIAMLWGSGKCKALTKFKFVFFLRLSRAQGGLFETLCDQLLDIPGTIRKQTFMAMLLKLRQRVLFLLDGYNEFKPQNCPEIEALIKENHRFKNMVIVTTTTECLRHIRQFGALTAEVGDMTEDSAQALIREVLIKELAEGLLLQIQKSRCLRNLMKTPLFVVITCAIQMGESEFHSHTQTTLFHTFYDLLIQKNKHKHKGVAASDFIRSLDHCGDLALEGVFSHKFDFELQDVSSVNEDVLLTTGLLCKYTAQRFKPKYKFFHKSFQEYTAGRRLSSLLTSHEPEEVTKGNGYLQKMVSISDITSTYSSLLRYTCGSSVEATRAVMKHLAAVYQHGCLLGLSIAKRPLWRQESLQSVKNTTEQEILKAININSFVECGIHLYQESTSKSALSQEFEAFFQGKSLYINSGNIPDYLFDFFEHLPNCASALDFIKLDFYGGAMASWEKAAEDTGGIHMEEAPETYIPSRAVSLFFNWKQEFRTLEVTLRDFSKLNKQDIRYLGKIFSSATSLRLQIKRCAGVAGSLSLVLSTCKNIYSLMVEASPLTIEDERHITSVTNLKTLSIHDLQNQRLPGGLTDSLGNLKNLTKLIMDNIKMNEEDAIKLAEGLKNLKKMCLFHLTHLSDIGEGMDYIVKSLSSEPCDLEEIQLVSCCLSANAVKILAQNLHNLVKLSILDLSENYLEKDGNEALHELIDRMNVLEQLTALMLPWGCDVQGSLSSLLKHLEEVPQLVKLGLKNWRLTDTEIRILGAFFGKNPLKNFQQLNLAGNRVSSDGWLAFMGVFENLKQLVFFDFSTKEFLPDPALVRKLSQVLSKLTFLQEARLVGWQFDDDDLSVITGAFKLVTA

Structure (SMILES)	inhibition [1]	inhibition [2]	IC50 [3]	Selectivity Index (Homo sapiens)	half-life [4]	CLhep predicted [5]	half-life [6]	CLhep predicted [7]	other results
O=C(O)c1ccc(/C=C2\SC(=S)N(CCc3cccc(C(F)(F)F)c3)C2=O)cc1	74%	> 10%	5.91 µM						
CN1CCN(C(=O)c2ccc(/C=C3\SC(=S)N(c4cccc(OC(F)(F)F)c4)C3=O)cc2)CC1	76%	69%	2.57 µM	1.1	27.1 min	12.8 mL/min/kg	3.7 min	83 mL/min/kg	
O=C(O)c1ccc(/C=C2\SC(=S)N(Cc3ccc(-c4ccccc4)cc3)C2=O)cc1	73%	11%	7.63 µM						
O=C(O)c1ccc(/C=C2\SC(=S)N(Cc3cccc(F)c3)C2=O)cc1	63%	> 10%	3.52 µM						
CN1CCN(C(=O)c2ccc(/C=C3\SC(=S)N(c4cccc([N+](=O)[O-])c4)C3=O)cc2)CC1	81%	66%	2.98 µM	1.23	13.8 min	15.8 mL/min/kg	1.8 min	86.5 mL/min/kg	
O=C(O)c1ccc(/C=C2\SC(=O)N(Cc3cccc(C(F)(F)F)c3)C2=O)cc1	67%	23%	5.96 µM						
CC(C)NCC(O)COc1cccc2ccccc12 (configuration not stated) [PROPRANOLOL]					15.6 min	15.3 mL/min/kg	1.7 min	86.6 mL/min/kg	
O=C(O)c1ccc(/C=C2\SC(=S)N(c3cccc(C(F)(F)F)c3)C2=O)cc1	71%	86%	6.39 µM	0.83	277 min	2.8 mL/min/kg	12.6 min	69.8 mL/min/kg	inhibition [8]: Dose-dependent effect; inhibition [9]: Dose-dependent effect
O=C(O)c1ccc(/C=C2\SC(=S)N(Cc3cccc(C(F)(F)F)c3)C2=O)cc1	83%		2.4 µM		> 145 min	< 4.7 mL/min/kg	> 145 min	< 20.7 mL/min/kg	inhibition [10]: Tde; inhibition [11]: Tde; inhibition [12]: Tde; inhibition [13]: Dose-dependent effect; inhibition [14]: Dose-dependent effect; inhibition [15]: Dose-dependent effect; inhibition [16]: inactive; inhibition [17]: inactive; inhibition [18]: inactive; inhibition [19]: inactive; inhibition [20]: inactive; AUC [21]: 1930 ng·h/mL; bioavailability [22]: 27%; inhibition (Mus musculus [23]): Active; Activity (Mus musculus [24]): Active
O=C(c1ccc(/C=C2\SC(=S)N(c3cccc(C(F)(F)F)c3)C2=O)cc1)N1CCOCC1	81%	74%	2.74 µM	1.09	> 145 min	< 4.7 mL/min/kg	> 145 min	< 20.7 mL/min/kg	
O=C(c1ccc(/C=C2\SC(=S)N(c3cccc(C(F)(F)F)c3)C2=O)cc1)N1CCC(O)CC1	80%	72%	2.44 µM	1.11	44.1 min	10.3 mL/min/kg	4 min	82.4 mL/min/kg	
O=C(O)c1ccc(/C=C2\SC(=S)N(Cc3cccc(OC(F)(F)F)c3)C2=O)cc1	29%	12%	> 10 µM						
O=C(c1ccc(/C=C2\SC(=S)N(c3cccc(OC(F)(F)F)c3)C2=O)cc1)N1CCOCC1	75%	68%	3.18 µM	1.1	187 min	3.9 mL/min/kg	23.9 min	58.1 mL/min/kg	
O=C(O)c1ccc(/C=C2\SC(=S)N(CCCc3cccc(C(F)(F)F)c3)C2=O)cc1	68%		4.32 µM						
O=C1/C(=C/c2ccc(-c3nnn[nH]3)cc2)SC(=S)N1CCc1cccc(C(F)(F)F)c1	67%		6.5 µM						
O=C(Nc1ccccc1)c1ccc(/C=C2\SC(=S)N(c3cccc(C(F)(F)F)c3)C2=O)cc1	32%	27%	> 10 µM	1.19					
O=C1/C(=C/c2ccc(-c3nnn[nH]3)cc2)SC(=S)N1Cc1cccc(C(F)(F)F)c1	67%		5.58 µM						
O=C(O)c1ccc(/C=C2\SC(=S)N(Cc3cccnc3)C2=O)cc1	63%	> 10%	6.27 µM						
CN1CCN(C(=O)c2ccc(/C=C3\SC(=S)N(c4cccc(C(F)(F)F)c4)C3=O)cc2)CC1	81%	77%	2.69 µM	1.05	15.6 min	15.3 mL/min/kg	1.7 min	86.6 mL/min/kg	
CN1CCN(C(=O)c2ccc(/C=C3\SC(=S)N(Cc4cccc(C(F)(F)F)c4)C3=O)cc2)CC1	35%	10%	> 10 µM						
O=C1S/C(=C\c2ccc(-c3nnn[nH]3)cc2)C(=O)N1Cc1cccc(C(F)(F)F)c1	63%	> 10%	5.61 µM						
C[C@]12CC[C@H]3[C@@H](CCC4=CC(=O)CC[C@@]43C)[C@@H]1CC[C@@H]2O [TESTOSTERONE]					277 min	2.8 mL/min/kg			
O=C1/C(=C/c2ccc(-c3nnn[nH]3)cc2)SC(=S)N1CCCc1cccc(C(F)(F)F)c1	72%	> 10%	4.85 µM						

From ChEMBL document CHEMBL4627283, “Discovery and optimization of 4-oxo-2-thioxo-thiazolidinones as NOD-like receptor (NLR) family, pyrin domain-containing protein 3 (NLRP3) inhibitors” (Bioorg Med Chem Lett, 2020)
